From ChEMBL document CHEMBL1770123, “SPF32629A and SPF32629B: enantioselective synthesis, determination of absolute configuration, cytotoxicity and antibacterial evaluation” (Eur J Med Chem, 2011)
In brackets after ≈: the same amount, converted by molar mass. Activity calls are given as the source filed them. The calls are words filed in the database; no cut-off is given here.

Legend:
Staphylococcus aureus [1] = experiment: Antimicrobial activity against methicillin-resistant Staphylococcus aureus strain 2 TB4G at 1000 ug/disc after 24 hrs by disc diffusion method; assay type: functional; settings: for zone of inhibition at 1000 µg/disc: read-out: DIZ
Outline: (§1)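 Disc diffusion on 2.4% Mueller-Hinton agar inoculated with the strain. Paper discs 6 mm across were loaded with test compound and placed on the agar. Plates were incubated at 37 °C for 24 h. Read-out was the diameter of the inhibition zone in mm.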

A549 [2] = experiment: Cytotoxicity against human A549 cells assessed as cell death at 5 ug after 48 hrs by MTT assay; assay type: functional
Outline: (§2)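 A549 cells were grown in DMEM with 2 mmol L-glutamine, 10% FBS, penicillin (50 IU/mL) and streptomycin, at 37 °C and 5% CO2. 1×10^4 cells/well were plated and treated 24 h later with compound diluted in medium for 48 h. Controls were DMSO-matched and untreated wells. MTT 0.4 mg/mL in PBS was added for 4 h in the dark, then DMSO for 4 h. A540 was read and reported as % live cells relative to untreated.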

Escherichia coli [3] = experiment: Antimicrobial activity against Escherichia coli after 24 hrs by microdilution method; assay type: functional
Outline: (§3)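 Growth was judged by turbidity, and the MIC was taken as the minimum concentration giving the lowest growth. Amikacin served as reference.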

Staphylococcus aureus [4] = experiment: Antimicrobial activity against Staphylococcus aureus after 24 hrs by microdilution method; assay type: functional; outline: as §3
Staphylococcus aureus [5] = experiment: Antimicrobial activity against methicillin-resistant Staphylococcus aureus strain 4 TB5G at 1000 ug/disc after 24 hrs by disc diffusion method; assay type: functional; outline: as §1
Staphylococcus aureus [6] = experiment: Antimicrobial activity against Staphylococcus aureus at 1000 ug/disc after 24 hrs by disc diffusion method; assay type: functional
A549 [7] = experiment: Cytotoxicity against human A549 cells assessed as cell death at 2 ug after 48 hrs by MTT assay; assay type: functional; outline: as §2
Klebsiella pneumoniae [8] = experiment: Antimicrobial activity against Klebsiella pneumoniae after 24 hrs by microdilution method; assay type: functional; outline: as §3
Salmonella typhimurium [9] = experiment: Antimicrobial activity against Salmonella Typhimurium at 500 ug/disc after 24 hrs by disc diffusion method; assay type: functional, Salmonella enterica subsp. enterica serovar Typhimurium; settings: for zone of inhibition at 500 µg/disc: Salmonella enterica, read-out: DIZ
Bacillus subtilis [10] = experiment: Antimicrobial activity against Bacillus subtilis at 500 ug/disc after 24 hrs by disc diffusion method; assay type: functional; settings: read-out: DIZ
Staphylococcus aureus [11] = experiment: Antimicrobial activity against Staphylococcus aureus at 500 ug/disc after 24 hrs by disc diffusion method; assay type: functional; outline: as §1
Staphylococcus aureus [12] = experiment: Antimicrobial activity against methicillin-resistant Staphylococcus aureus strain 1 TB3G at 500 ug/disc after 24 hrs by disc diffusion method; assay type: functional; outline: as §1
Staphylococcus aureus [13] = experiment: Antimicrobial activity against methicillin-resistant Staphylococcus aureus strain 2 TB4G at 500 ug/disc after 24 hrs by disc diffusion method; assay type: functional; settings: for zone of inhibition at 500 µg/disc: read-out: DIZ; outline: as §1
Staphylococcus aureus [14] = experiment: Antimicrobial activity against methicillin-resistant Staphylococcus aureus strain 2 TB4G after 24 hrs by microdilution method; assay type: functional
Outline: (§4)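 Growth was judged by turbidity. The MIC was taken as the lowest concentration giving the lowest growth.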

Listeria monocytogenes [15] = experiment: Antimicrobial activity against Listeria monocytogenes at 500 ug/disc after 24 hrs by disc diffusion method; assay type: functional
Klebsiella pneumoniae [16] = experiment: Antimicrobial activity against Klebsiella pneumoniae at 1000 ug/disc after 24 hrs by disc diffusion method; assay type: functional; settings: read-out: DIZ
Bacillus subtilis [17] = experiment: Antimicrobial activity against Bacillus subtilis after 24 hrs by microdilution method; assay type: functional; outline: as §3
Escherichia coli [18] = experiment: Antimicrobial activity against Escherichia coli at 500 ug/disc after 24 hrs by disc diffusion method; assay type: functional; settings: read-out: DIZ
Klebsiella pneumoniae [19] = experiment: Antimicrobial activity against Klebsiella pneumoniae at 500 ug/disc after 24 hrs by disc diffusion method; assay type: functional; settings: read-out: DIZ
Salmonella typhimurium [20] = experiment: Antimicrobial activity against Salmonella Typhimurium at 1000 ug/disc after 24 hrs by disc diffusion method; assay type: functional, Salmonella enterica subsp. enterica serovar Typhimurium; settings: for zone of inhibition at 1000 µg/disc: Salmonella enterica, read-out: DIZ
Staphylococcus aureus [21] = experiment: Antimicrobial activity against methicillin-resistant Staphylococcus aureus strain 1 TB3G at 1000 ug/disc after 24 hrs by disc diffusion method; assay type: functional; outline: as §1
Listeria monocytogenes [22] = experiment: Antimicrobial activity against Listeria monocytogenes after 24 hrs by microdilution method; assay type: functional; outline: as §3
A549 [23] = experiment: Cytotoxicity against human A549 cells assessed as cell death at 1 ug after 48 hrs by MTT assay; assay type: functional; outline: as §2
Salmonella typhimurium [24] = experiment: Antimicrobial activity against Salmonella Typhimurium after 24 hrs by microdilution method; assay type: functional, Salmonella enterica subsp. enterica serovar Typhimurium; settings: Salmonella enterica; outline: as §3
Staphylococcus aureus [25] = experiment: Antimicrobial activity against methicillin-resistant Staphylococcus aureus strain 4 TB5G at 500 ug/disc after 24 hrs by disc diffusion method; assay type: functional; outline: as §1
Listeria monocytogenes [26] = experiment: Antimicrobial activity against Listeria monocytogenes at 1000 ug/disc after 24 hrs by disc diffusion method; assay type: functional
A549 [27] = experiment: Cytotoxicity against human A549 cells assessed as cell death at 25 ug after 48 hrs by MTT assay; assay type: functional; outline: as §2
A549 [28] = experiment: Cytotoxicity against human A549 cells after 48 hrs by MTT assay; assay type: functional, cell-based; settings: A549, 48 h
Outline: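 A549 cells were kept in DMEM with 2 mM L-glutamine, 10% FBS, penicillin 50 IU/mL and streptomycin at 37 °C under 5% CO2. 1×10^4 cells per well were treated 24 h after seeding with compounds diluted in medium for 48 h. MTT (0.4 mg/mL in PBS) was added for 4 h in the dark, formazan was dissolved in DMSO for 4 h and absorbance read at 540 nm. Viability was expressed as % of untreated cells, and IC50 was derived.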

A549 [29] = experiment: Cytotoxicity against human A549 cells assessed as cell death at 10 ug after 48 hrs by MTT assay; assay type: functional; outline: as §2
Staphylococcus aureus [30] = experiment: Antimicrobial activity against methicillin-resistant Staphylococcus aureus strain 4 TB5G after 24 hrs by microdilution method; assay type: functional; outline: as §4
Staphylococcus aureus [31] = experiment: Antimicrobial activity against methicillin-resistant Staphylococcus aureus strain 1 TB3G after 24 hrs by microdilution method; assay type: functional; outline: as §4
Escherichia coli [32] = experiment: Antimicrobial activity against Escherichia coli at 1000 ug/disc after 24 hrs by disc diffusion method; assay type: functional; settings: read-out: DIZ
Bacillus subtilis [33] = experiment: Antimicrobial activity against Bacillus subtilis at 1000 ug/disc after 24 hrs by disc diffusion method; assay type: functional; settings: read-out: DIZ
[34] = test system: Staphylococcus epidermidis; experiment: Antimicrobial activity against Staphylococcus epidermidis after 24 hrs by microdilution method; assay type: functional; outline: as §3
[35] = test system: Staphylococcus epidermidis; experiment: Antimicrobial activity against Staphylococcus epidermidis at 500 ug/disc after 24 hrs by disc diffusion method; assay type: functional; settings: for zone of inhibition at 500 µg/disc: read-out: DIZ
[36] = test system: Staphylococcus epidermidis; experiment: Antimicrobial activity against Staphylococcus epidermidis at 1000 ug/disc after 24 hrs by disc diffusion method; assay type: functional; settings: for zone of inhibition at 1000 µg/disc: read-out: DIZ
[37] = Salmonella enterica subsp. enterica serovar Typhimurium

Compound	zone of inhibition at 1000 µg/disc (Staphylococcus aureus [1]) [mm]	Activity (A549 [2]) [%]	Activity (A549 [7]) [%]	zone of inhibition at 500 µg/disc (Salmonella typhimurium [9]) [mm]	zone of inhibition at 500 µg/disc (Bacillus subtilis [10]) [mm]	zone of inhibition at 500 µg/disc (Staphylococcus aureus [13]) [mm]	zone of inhibition at 1000 µg/disc (Klebsiella pneumoniae [16]) [mm]	zone of inhibition at 500 µg/disc (Escherichia coli [18]) [mm]	zone of inhibition at 500 µg/disc (Klebsiella pneumoniae [19]) [mm]	zone of inhibition at 1000 µg/disc (Salmonella typhimurium [20]) [mm]	Activity (A549 [23]) [%]	Activity (A549 [27]) [%]	IC50 (A549 [28]) [µM]	Activity (A549 [29]) [%]	zone of inhibition at 1000 µg/disc (Escherichia coli [32]) [mm]	zone of inhibition at 1000 µg/disc (Bacillus subtilis [33]) [mm]	zone of inhibition at 500 µg/disc [35] [mm]	zone of inhibition at 1000 µg/disc [36] [mm]	diameter of the inhibition zone (DIZ) (Staphylococcus aureus [5])	diameter of the inhibition zone (DIZ) (Staphylococcus aureus [6])	further results
CC(C)CC(=O)O[C@@H](c1ccccc1)c1cc(O)c(C(=O)O)c(=O)[nH]1	12	47.69	25.23	11	5	7	20	9	13	19	9.53	82.46	9	77.23	18	12	11	18	–	–	MIC (Escherichia coli [3]): 25 mg/L (≈ 72.4 µM); MIC (Staphylococcus aureus [4]): > 100 mg/L; zone of inhibition at 1000 µg/disc (Staphylococcus aureus [5]; read-out: DIZ): 10 mm; zone of inhibition at 1000 µg/disc (Staphylococcus aureus [6]; read-out: DIZ): 16 mm; MIC (Klebsiella pneumoniae [8]): 100 mg/L (≈ 290 µM); zone of inhibition at 500 µg/disc (Staphylococcus aureus [11]; read-out: DIZ): 7 mm; zone of inhibition at 500 µg/disc (Staphylococcus aureus [12]; read-out: DIZ): 5 mm; MIC (Staphylococcus aureus [14]): > 100 mg/L; zone of inhibition at 500 µg/disc (Listeria monocytogenes [15]; read-out: DIZ): 10 mm; MIC (Bacillus subtilis [17]): 50 mg/L (≈ 145 µM); zone of inhibition at 1000 µg/disc (Staphylococcus aureus [21]; read-out: DIZ): 10 mm; MIC (Listeria monocytogenes [22]): > 100 mg/L; MIC (Salmonella typhimurium [24]): > 100 mg/L; zone of inhibition at 500 µg/disc (Staphylococcus aureus [25]; read-out: DIZ): 6 mm; zone of inhibition at 1000 µg/disc (Listeria monocytogenes [26]; read-out: DIZ): 18 mm; MIC (Staphylococcus aureus [30]): > 100 mg/L; MIC (Staphylococcus aureus [31]): > 100 mg/L; MIC [34]: 100 mg/L (≈ 290 µM)
CC(C)CC(=O)O[C@@H](c1ccccc1)c1cc(O)cc(=O)[nH]1	26	38.96	27.71	–	13	14	25	16	15	–	9.96	63.2	11	47.62	26	23	–	–	inactive	inactive	diameter of the inhibition zone (DIZ) (Salmonella typhimurium [9]; [37]): inactive; diameter of the inhibition zone (DIZ) (Staphylococcus aureus [11]): inactive; diameter of the inhibition zone (DIZ) (Staphylococcus aureus [12]): inactive; diameter of the inhibition zone (DIZ) (Listeria monocytogenes [15]): inactive; diameter of the inhibition zone (DIZ) (Salmonella typhimurium [20]; [37]): inactive; diameter of the inhibition zone (DIZ) (Staphylococcus aureus [21]): inactive; diameter of the inhibition zone (DIZ) (Staphylococcus aureus [25]): inactive; diameter of the inhibition zone (DIZ) (Listeria monocytogenes [26]): inactive; diameter of the inhibition zone (DIZ) [35]: inactive; diameter of the inhibition zone (DIZ) [36]: inactive
CC(C)CC(=O)O[C@H](c1ccccc1)c1cc(O)cc(=O)[nH]1	–	48.82	18.59	12	10	–	24	13	14	20	3.13	75.78	10	50.39	20	19	8	17	inactive	inactive	diameter of the inhibition zone (DIZ) (Staphylococcus aureus [1]): inactive; diameter of the inhibition zone (DIZ) (Staphylococcus aureus [11]): inactive; diameter of the inhibition zone (DIZ) (Staphylococcus aureus [12]): inactive; diameter of the inhibition zone (DIZ) (Staphylococcus aureus [13]): inactive; diameter of the inhibition zone (DIZ) (Listeria monocytogenes [15]): inactive; diameter of the inhibition zone (DIZ) (Staphylococcus aureus [21]): inactive; diameter of the inhibition zone (DIZ) (Staphylococcus aureus [25]): inactive; diameter of the inhibition zone (DIZ) (Listeria monocytogenes [26]): inactive
